Source: PubChem
Sampled rows, rich in hits. Any-hit rate of the full collection: about 4.3%.
APP 5'UTR act: activators of APP 5'UTR luciferase reporter, primary screen, SH-SY5Y cells; SH-SY5Y APP 5'UTR luciferase reporter, luminescence; zero percent = DMSO vehicle wells; 190,000 compounds, 1% hits; AID 1276, 2008; activation, % at 2 µM;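 active means activation above a set limit, based on mean plus 3 SD of controls, cut at about 140% in these data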
NF-kB expr up: activators of NF-kB expression in neurons, primary screen, cell-based, HTS. fold change at 12.5 µM. AID 1239, 2008. 190,000 compounds, 1.6% hits. human neuronal cells, NF-kB reporter expression; hits give high values; in the data active means fold change above about 3.3
FLuc stim CS: FLuc activators, initial screening, artefact control for FLuc-dependent activation tests, biochemical, ATPlite luminescence. Luciferin 4-monooxygenase (Photinus pyralis), P08659. ATPlite luciferase biochemical, 10 min; 0 = ATP-free wells, 1 = DMSO control. activation factor at 10 µM. 200,000 tested, under 10 active;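 active means luciferase activation factor, scaled between plate controls, of at least 2 with compound at 10 µM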
Target sequence (P08659 whole entry, looked up): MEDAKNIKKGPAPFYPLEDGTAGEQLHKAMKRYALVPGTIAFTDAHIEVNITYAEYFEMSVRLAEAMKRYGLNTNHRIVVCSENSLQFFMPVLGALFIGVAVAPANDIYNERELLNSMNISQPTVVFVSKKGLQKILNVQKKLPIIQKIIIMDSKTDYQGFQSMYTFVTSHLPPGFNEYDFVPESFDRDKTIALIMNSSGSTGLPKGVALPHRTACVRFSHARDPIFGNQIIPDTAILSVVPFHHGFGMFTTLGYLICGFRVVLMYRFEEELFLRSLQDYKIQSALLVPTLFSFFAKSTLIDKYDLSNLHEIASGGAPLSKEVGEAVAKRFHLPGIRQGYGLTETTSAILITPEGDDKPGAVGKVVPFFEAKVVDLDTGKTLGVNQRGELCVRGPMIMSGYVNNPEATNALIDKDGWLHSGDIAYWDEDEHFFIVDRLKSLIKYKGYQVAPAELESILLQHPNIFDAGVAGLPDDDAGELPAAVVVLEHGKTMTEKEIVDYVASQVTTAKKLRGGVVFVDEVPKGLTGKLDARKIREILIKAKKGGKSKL
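Assay system: Luciferase/luciferin detection reagent, cell-free biochemical luciferase assay / Read-out: luciferase activation / Benchmarks: No-ATP low control, compound-free enzyme-plus-ATP high control / Medium: PBS buffer for ATP / Detection: luminescence measurement of luciferase light output / Schedule: 10 min at ambient temperature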
FLuc inhib CS: firefly luciferase enzyme inhibitors, primary screen, artefact control for luciferase-based inhibitor screens, biochemical, luminescence, ATPLite; inhibition, % at 10 µM; 10 min; AID 1006, 2008; 200,000 compounds, 1.5% hits;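 active means inhibition above about 50% when tested at 10 µM, limit read from the data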
STAT1 act: STAT1 signaling activators, primary screen, cell-based, HTS, luciferase reporter | 200,000 compounds, 2.6% hits | activation (% of control), % at 5.5 µM | NIH 3T3 STAT1-luciferase reporter, IFN-gamma, luminescence; 100% = IFN-gamma alone, no compound | AID 932, 2007;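 active means activation above the screen-wide mean activation plus 3 SD, cut at about 130% in these data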;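 further: raw ratio to IFN-gamma control signal so 100% means no change and 0% no light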
STAT1 activ conf: STAT1 signaling activators, confirmation, cell-based, HTS, luciferase reporter | shares compounds with STAT1 act | NIH 3T3 STAT1-luciferase reporter, IFN-gamma potentiation, luminescence; 100% = IFN-gamma EC80 alone, no compound | activation (% of control), % at 5.7 µM | 1,200 compounds, 97% hits | AID 1262, 2008;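 active means activation above a set limit carried over from the earlier primary STAT1 screen, cut at about 140% in these data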;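 further: simple ratio to median IFN-gamma plus DMSO wells so 0% means no light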
NFkB act STAT1ct: NF-kB reporter activators, TNF-alpha stimulated, counter-screen for STAT1 activator project, cell-based, HEK293T, luciferase luminescence | shares compounds with STAT1 act | 100% = TNF-alpha with vehicle only | activation (% of control), % at 5.7 µM | 1,200 compounds, 43% hits;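 active means activation above the mean of solvent-only control wells plus 3 SD, set per campaign, cut at about 130% in these data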;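 further: TNF-alpha given at a submaximal dose yielding about 80% of full reporter signal; values are well signal over median control so 100% means no change and 0% no light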
STAT3 act STAT1c: STAT3 reporter activation by STAT1 hits, confirmation, counter-screen for STAT1 activator project, U3A cells, luciferase, luminescence; shares compounds with STAT1 act; IL-6; cells lack STAT1; 100 = IL-6 alone, no compound effect; activation (% of control), % at 5.7 µM; 1,200 compounds, 46% hits;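 active means activation above the solvent-only control well mean plus 3 SD, set per plate batch, cut at about 110% in these data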;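 further: 0% = no luminescence and 100% = median IL-6 plus DMSO wells; higher means more STAT3 reporter activation so hits are non-selective activators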
Active calls of the source: *; . = no result shown.

SMILES	APP 5'UTR act	NF-kB expr up	FLuc stim CS	FLuc inhib CS	STAT1 act	STAT1 activ conf	NFkB act STAT1ct	STAT3 act STAT1c
O=C(Nc1ccccc1)OC1CC2CC1C1CCCC21 (stereo unspecified)	121.3	2.9	0.7	27.7	162.2*	174.7*	133.5*	111.0*
Cc1ccc(-c2cc3nc4c(c(=O)n3[nH]2)CCCC4)cc1	89.0	.	.	.	174.2*	232.0*	113.6	96.2
Cc1ccc(C(=O)NN(CCC(=O)NC(C)(C)C)C2=NS(=O)(=O)c3ccccc32)cc1	18.1	1.15	1.1	-7.2	94.0	.	.	.
COC(=O)CNc1nc(Cl)nc(Nc2ccc(Cl)cc2)n1	10.6	1.01	1.1	-8.3	110.0	.	.	.
O=C(CCC1CCCC1)N1CCC(N2CCCCCC2)CC1	-4.8	1.14	1	-1.6	95.0	.	.	.
O=C1N(Cc2cccc(Cl)c2)C[C@@H]2C[C@@H](c3ccc4nonc4c3)N3CCC[C@@]123	-15.4	1.05	1	-3.7	101.3	.	.	.
COc1ccc(CN(C(=O)c2ccco2)c2ccc(C)c(C)c2)cc1	12.7	1.25	1.1	-5.2	94.6	.	.	.
CC1=C(C)/C(=N\OS(=O)(=O)c2ccc(C)cc2)C=CC1=O	-90.4	1.85	1.1	-5.1	98.6	.	.	.
CCCCc1ccc(-c2ccc(C)cc2O)nc1	203.4*	7.23*	0.2	75.4*	155.5*	197.6*	110.2	85.2
N/C(=N\OC(=O)c1ccc2c(c1)OCO2)c1cccc(Br)c1	79.5	1.49	0	96.4*	162.1*	178.5*	129.4	110.8*
Cc1c(C(=O)Nc2cccc([N+](=O)[O-])c2)csc1-c1ccccc1	194.4*	3.84*	0.8	18.8	165.2*	237.7*	127.5	139.4*
CN(C)CCNc1ncnc2c1cnn2-c1ccc(Cl)cc1	92.3	2.29	0.9	10.4	117.5	.	.	.
NS(=O)(=O)c1cc(C(=O)OCC(=O)NC2CC2)ccc1Cl	-12.7	0.96	1.1	-5.9	101.0	.	.	.
O=C(Nc1ncc(Cc2ccccc2)s1)c1cccs1	193.6*	8.44*	0.6	35.7	154.3*	276.1*	142.2*	122.2*
COc1ccc(Cc2nc(-c3ccccn3)no2)cc1	43.5	1.8	0.9	12.0	120.6	.	.	.
C/C(=N/NC(=O)c1ccoc1C)c1cccc(NC(=O)C(F)(F)F)c1	52.2	1.65	1	1.3	155.7*	116.2	108.6	95.9
Cn1c(N)c(C(=O)COc2ccc(C#N)cc2)c(=O)n(C)c1=O	-8.8	1.03	1.1	-6.3	102.0	.	.	.
CC(C)CC(=O)Nc1ccc2nn(-c3ccccc3)nc2c1	179.1*	6.3*	0.7	31.6	177.1*	223.6*	149.0*	109.3
O=C(Nc1ncc(Cc2ccccc2)s1)C1COc2ccccc2O1 (stereo unspecified)	164.2*	3.2	1	-2.7	184.1*	192.2*	131.8	114.4*
O=[N+]([O-])c1ccc(N2CCN(c3nc(-c4ccc(Cl)cc4)cs3)CC2)cc1	12.4	0.92	1.1	-6.2	106.1	.	.	.
CCC(=O)N1CCN(c2nc(-c3ccccc3)c3c(c2C#N)CCCC3)CC1	-5.5	1.06	1	-0.5	99.6	.	.	.
CC(C)(C)c1ccc2c(c1)C(=O)c1ccccc1C2=O	162.5*	5.27*	0.3	71.9*	161.5*	208.9*	125.8	107.4
Cc1cccc(Nc2nc3ccccc3s2)c1C	158.1*	9.25*	0.6	41.4	174.4*	218.1*	151.2*	108.0
c1ccc(-c2noc(-c3ccc4ccccc4c3)n2)cc1	149.7*	3.01	0.3	68.5*	151.2*	183.9*	75.8	90.8
Clc1ccc(-n2ncc3c(NCC4CCCO4)ncnc32)cc1 (stereo unspecified)	155.7*	3.43*	0.6	36.3	162.9*	254.3*	132.9	109.6
SMILES	APP 5'UTR act	NF-kB expr up	FLuc stim CS	FLuc inhib CS	STAT1 act	STAT1 activ conf	NFkB act STAT1ct	STAT3 act STAT1c
CC(=Nc1ccc(O)cc1)c1sc2ccccc2c1O	170.7*	13.3*	0.5	48.5	169.6*	230.5*	150.1*	104.1
O=C1C(c2cc(=O)c3ccccc3[nH]2)=C(O)c2ccccc21	144.1*	7.02*	0.1	89.1*	190.7*	193.5*	125.5	118.4*
Cc1cc(/C=C2/C(=O)N(C)C(=S)N2C)c(C)n1C1CC1	51.3	2.21	1	1.1	98.8	.	.	.
Cc1ccc(S(=O)(=O)Nc2ccnc(-c3cccnc3)n2)cc1	-3.6	0.87	1.1	-6.4	99.2	.	.	.
Brc1ccccc1OCCCn1cnc2ccccc21	73.3	6.73*	0.8	20.2	157.6*	185.5*	137.8*	107.5
CCN1CCc2c(C#N)c(N3CCCCC3)nc(NCc3ccccc3)c2C1	-1.6	2.56	1.1	-8.3	108.5	.	.	.
Cc1ccc(NC(=O)C2=C(O)c3ccccc3N(C)S2(=O)=O)cc1	.	1.16	0.7	27.9	85.5	.	.	.
COc1ccc(CNC(=O)c2noc(C)c2[N+](=O)[O-])cc1	0.8	1.08	1.1	-8.7	98.3	.	.	.
COC(=O)c1ccc(COc2ccccc2[N+](=O)[O-])o1	32.8	1.28	0.9	6.0	114.9	.	.	.
O=C(N/N=C/c1cccc(OC(=O)c2ccc3c(c2)OCO3)c1)c1cncc(Br)c1	36.9	1.21	1	1.1	94.3	.	.	.
CC(C)(C)c1ccc(OCc2nc(-c3ccccn3)no2)c(Br)c1	164.4*	3.73*	1	2.1	158.0*	218.7*	142.9*	130.8*
CC1=C(C(=O)OCC2CCCO2)C(c2ccc(F)cc2)NC(=O)N1 (stereo unspecified)	-24.2	1.19	1	-4.9	93.7	.	.	.
Cc1ccc(OP(=O)(Nc2c(C)n(C)n(-c3ccccc3)c2=O)Oc2ccc(C)cc2)cc1	-16.7	1.04	1	-2.6	100.4	.	.	.
COC(=O)C(C)N1C(=O)S/C(=C/c2cc(C)n(-c3ccccn3)c2C)C1=O (stereo unspecified)	59.2	3.56*	0.4	58.4*	151.5*	172.9*	133.3*	115.9*
C/C(=N\O)c1sc(-c2ccccc2)nc1C	177.4*	6.42*	0.5	47.6	155.6*	190.2*	117.7	121.1*
Cc1ccc(/C=N/c2sc3c(c2C#N)CCC3)o1	-1.3	0.97	0.3	74.1*	166.7*	188.1*	135.3*	105.1
